Experimental data published in ChEMBL document CHEMBL1933045, “Fused thiophene derivatives as MEK inhibitors” (Bioorg Med Chem Lett, 2012).
Values after ≈ are worked out from the molar mass of the structure shown. Active and inactive are the calls of the source. The calls are words filed in the database; no cut-off is given here.

Assays:
[1] = molecular target: Dual specificity mitogen-activated protein kinase kinase; MEK1/2 (Homo sapiens, UniProt P36507+Q02750); experiment: Inhibition of human MEK using fluorescein-labelled Erk-tide as substrate after 20 mins by IMAP assay
Summary of the method: (§1)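 Values are means of two experiments, IC50 in nM.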

[2] = Inhibition of Erk phosphorylation in human HT-29 cells; format: cell-based; summary of the method: as §1
HT-29 = experiment: Antiproliferative activity against human HT-29 cells; format: functional, cell-based; summary of the method: as §1
[3] = Aqueous solubility of the compound at pH 7.4; format: physicochemical
Mus musculus [4] = experiment: Inhibition of Erk phosphorylation in PMA-stimulated whole blood in nude mouse bearing human HT-29 cells at 50 mg/kg, po after 1 hr; format: functional, organism-based; design: dose 50 mg/kg
Summary of the method: (§2)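 Nude mice bearing HT-29 tumours, dosed p.o. with vehicle (0 h) or 50 mg/kg compound; pERK measured in PMA-stimulated whole blood at 1, 6 and 18 h post dose. Plasma drug by LC–MS/MS; significance versus vehicle by one-way ANOVA with Bonferroni post test.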

[5] = Cmax in mouse at 10 mg/kg, po; format: ADME, organism-based; design: dose 10 mg/kg, route oral; details: in vivo
Summary of the method: (§3)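 Female nude mice, single oral dose 10 mg/kg; plasma drug levels measured over time; Cmax and AUClast derived.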

Mus musculus [6] = experiment: Inhibition of Erk phosphorylation in PMA-stimulated whole blood in nude mouse bearing human HT-29 cells at 50 mg/kg, po after 18 hrs relative to control; format: functional; details: HT-29, Blood; summary of the method: as §2
Mus musculus [7] = experiment: Inhibition of Erk phosphorylation in human HT-29 cells xenografted in nude mouse at 50 mg/kg, po after 18 hrs
Mus musculus [8] = experiment: Inhibition of Erk phosphorylation in PMA-stimulated whole blood in nude mouse bearing human HT-29 cells at 50 mg/kg, po after 6 hrs; format: functional, organism-based; design: dose 50 mg/kg; summary of the method: as §2
[9] = AUC (0 to last) in mouse at 10 mg/kg, po; format: ADME, organism-based; design: time 0 - last, dose 10 mg/kg, route oral; details: plasma; summary of the method: as §3
[10] = Intrinsic clearance in rat hepatocytes assessed per 10^6 cells; format: ADME, cell-based, Hepatocyte; details: read-out: CLH

SMILES | IC50 [1] | IC50 [2] | IC50 (HT-29) | also measured
CC1(C)CNC(=O)c2sc(Nc3ccc(I)cc3F)nc2C1 | 946 nM | 1540 nM | 8870 nM | –
CC1(C)CNC(=O)c2sc(Nc3ccc(I)cc3F)c(C(=O)NCCCO)c2C1 | 309 nM | 140 nM | 6210 nM | –
CC1(C)CNC(=O)c2sc(Nc3ccc(I)cc3F)c(C(N)=O)c2C1 | 9 nM | – | 158 nM | –
CCOC(=O)c1c(Nc2ccc(I)cc2Cl)sc2c1CC(C)(C)CNC2=O | 2617 nM | – | – | –
CC1(C)CNC(=O)c2sc(Nc3ccc(I)cc3Cl)c(C(N)=O)c2C1 | 13 nM | 92 nM | 596 nM | solubility ([3]; buffer): Insoluble
CC1(C)CNC(=O)c2sc(Nc3ccc(I)cc3Cl)c(C(=O)NOC[C@H](O)CO)c2C1 | 9 nM | 76 nM | 896 nM | –
CC1(C)CNC(=O)c2sc(Nc3ccc(I)cc3Cl)c(C(=O)NCC[C@@H](O)CO)c2C1 | 200 nM | 717 nM | 12100 nM | –
CCOC(=O)c1c(Nc2ccc(I)cc2F)sc2c1CC(C)(C)CNC2=O | 305 nM | – | – | –
CNC(=O)c1c(Nc2ccc(I)cc2Cl)sc2c1CC(C)(C)CNC2=O | 226 nM | 224 nM | 1630 nM | –
CC1(C)CNC(=O)c2sc(Nc3ccc(I)cc3F)c(C(=O)O)c2C1 | 14 nM | 978 nM | – | –

More lines, in order of falling IC50 [2], values ahead:

IC50 [1] | IC50 [2] | IC50 (HT-29) | SMILES | also measured
6 nM | 51 nM | 1580 nM | CC1(C)CNC(=O)c2sc(Nc3ccc(I)cc3F)c(C(=O)NOC[C@H](O)CO)c2C1 | –
456 nM | 45 nM | 1040 nM | CC1(C)CNC(=O)c2sc(Nc3ccc(I)cc3Cl)c(C(=O)N3CCNCC3)c2C1 | –
28 nM | 43 nM | 710 nM | CC1(C)CNC(=O)c2sc(Nc3ccc(I)cc3Cl)c(C(=O)NC[C@@H](O)CO)c2C1 | –
42 nM | 22 nM | 120 nM | CC1(C)CNC(=O)c2sc(Nc3ccc(I)cc3F)c(C(=O)NC[C@H]3CCCN3)c2C1 | –
7 nM | 18 nM | 340 nM | CC1(C)CNC(=O)c2sc(Nc3ccc(I)cc3F)c(C(=O)NOCCO)c2C1 | –
18 nM | 13 nM | 113 nM | CC(C)(N)CNC(=O)c1c(Nc2ccc(I)cc2Cl)sc2c1CC(C)(C)CNC2=O | –
8 nM | 9 nM | 54 nM | CC1(C)CNC(=O)c2sc(Nc3ccc(I)cc3F)c(C(=O)N[C@@H]3CCNC3)c2C1 | –
14 nM | 6 nM | 79 nM | CC(C)(N)CNC(=O)c1c(Nc2ccc(I)cc2F)sc2c1CC(C)(C)CNC2=O | inhibition (Mus musculus [4]): Active; Cmax [5]: 323 ng/mL; inhibition in vivo at 50 mg/kg (Mus musculus [6]): 35%; inhibition (Mus musculus [7]): inactive; inhibition (Mus musculus [8]): Active; AUC(0-t) [9]: 1240 ng·h/mL; hepatocyte CLint [10]: 2.6 µL/min/1e6 cells; solubility ([3]; aqueous, read-out: solubility): 210 µM (≈ 114 µg/mL)
22 nM | 5 nM | 91 nM | CC1(C)CNC(=O)c2sc(Nc3ccc(I)cc3F)c(C(=O)N[C@@H]3CCCNC3)c2C1 | –
